Shown are actives, neighbours in structure and some others; about 5.2% of the full set was active somewhere.
ALR inh – blocks human ALR sulfhydryl oxidase activity; P55789; purified ALR, DTT oxidation, H2O2 HRP-luminol luminescence; inhibition, % (test concentration not listed); hit rate 3.8% among 290,000; AID 485317;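 active means mean replicate inhibition above about 79%, with every replicate also reaching it, limit read from the data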
Target sequence (P55789 whole entry, looked up): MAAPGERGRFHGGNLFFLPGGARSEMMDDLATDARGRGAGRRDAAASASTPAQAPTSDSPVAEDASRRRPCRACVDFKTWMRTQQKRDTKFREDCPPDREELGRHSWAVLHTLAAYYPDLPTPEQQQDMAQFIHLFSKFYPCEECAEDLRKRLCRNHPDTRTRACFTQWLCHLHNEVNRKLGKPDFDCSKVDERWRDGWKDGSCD
EBNA-1 inhibitor – blocks EBNA-1 binding to DNA. inhibition, % at 14.8 µM. EBNA-1 DNA binding, fluorescence polarization. hit rate 0.34% among 300,000. AID 1950; in the data active means inhibition above about 28%
core dimer inh – blocks dimerization of HCV core protein; TR-FRET GST/Flag-core106 dimerization, 1536-well; inhibition, % at 5 µM; hit rate 0.33% among 300,000; AID 1899;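 active means inhibition above the mean of all tested compounds plus 3 SD, set per screening campaign, cut at about 45% in these data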
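Test system: GST/Flag-tagged HCV core106 proteins; Medium: KF-containing HEPES buffer, pH 7.45, DTT, CHAPS, BSA; Times: compound-protein-antibody incubation 4 h at 22.5 °C; Detection: TR-FRET 671 and 617 nm emission; Benchmarks: wells lacking GST-core106 and wells with excess unlabelled core106.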
NS3 helicase inh – inhibitors of Hepatitis C virus NS3 helicase; NS3 helicase DNA unwinding, Cy5 molecular beacon fluorescence; hit rate 0.56% among 290,000; inhibition, % at 10.9 µM; AID 1800;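 active means inhibition above the mean of all tested compounds plus 3 SD, set per campaign, cut at about 35% in these data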;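 further: 0% = DMSO wells and 100% = thioflavine S control wells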
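Control set: DMSO versus 110 µM thioflavine S; Material: NS3 helicase fragment of HCV; Measured by: Cy5 fluorescence at 0 and 60 min, beacon hairpin quenching; Read-out basis: percent inhibition from t60/t0 fluorescence ratio; Times: reaction time 60 min, 25 °C; Repeats: single replicate; Compound dosing: single dose, 10.9 µM nominal final, DMSO 0.8% final.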
PfM18AAP inh – PfM18AAP enzyme inhibition | inhibition, % at 7.35 µM | AID 1822 | recombinant PfM18AAP, H-Glu-NHMec fluorogenic cleavage | hit rate 1.2% among 290,000;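 active means inhibition above the campaign mean inhibition over all tested compounds plus 3 SD, cut at about 28% in these data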;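 further: 0% = plate median of test compound wells and 100% = 2 mM ZnCl2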
ZTA DNA inh – counter-screen for EBNA-1 inhibitors: inhibitors of Epstein-Barr virus ZTA | ZTA-DNA binding, fluorescence polarization | inhibition, % at 11 µM | hit rate 0.15% among 320,000 | P03206 | AID 2234; in the data active means inhibition above about 33%
Target sequence (P03206 whole entry, looked up): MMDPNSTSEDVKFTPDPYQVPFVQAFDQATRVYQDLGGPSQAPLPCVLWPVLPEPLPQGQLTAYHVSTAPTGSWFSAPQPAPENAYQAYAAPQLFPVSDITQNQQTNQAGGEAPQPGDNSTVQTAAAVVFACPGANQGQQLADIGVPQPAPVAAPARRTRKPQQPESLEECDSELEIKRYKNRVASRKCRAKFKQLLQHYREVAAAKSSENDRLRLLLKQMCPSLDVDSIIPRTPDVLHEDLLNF
Starred values were filed as active, the others as inactive; . = no result shown.

SMILES | ALR inh | EBNA-1 inhibitor | core dimer inh | NS3 helicase inh | PfM18AAP inh | ZTA DNA inh
Cc1ccc(C(=O)c2c3ccc([N+](=O)[O-])cc3[n+]([O-])n2CCCN)cc1 | -24.0 | 5.7 | -3.1 | . | . | -9.8
CC(=O)C1=C(O)C(=O)N(c2ccc(C(=O)O)cc2)C1c1ccc([N+](=O)[O-])cc1 (stereo not given) | 43.4 | -4.9 | -1.7 | -0.7 | 4.5 | -9.8
COC(=O)CN1C(=O)C(O)(CC(=O)c2ccc(Br)cc2)c2ccccc21 (stereo not given) | 96.5* | 5.6 | -0.5 | -3.0 | -4.1 | -4.5
COc1ccc(/C=N\Nc2ccc([N+](=O)[O-])cc2[N+](=O)[O-])c(C(=O)O)c1OC | 98.5* | -3.2 | -5.5 | -0.1 | 18.4 | -2.8
COc1ccccc1NCCC(=O)OCC(=O)NC1CCCCCC1 | 98.8* | 0.3 | 6.7 | 1.3 | 12.3 | -3.6
CCOC(=O)c1sc(NC(=O)CSC(=S)N2CCOCC2)nc1C | 18.4 | 2.7 | -2.1 | 4.0 | -9.0 | -2.4
COc1ccc(NC(=O)c2cc3c(s2)CCC3)cc1S(=O)(=O)N1CCOCC1 | 98.6* | 3.0 | 94.1* | 13.5 | 8.7 | -15.1
CCN(CCCNC(=O)CNC(=O)Cn1cnc2ccccc2c1=O)c1ccccc1 | 98.0* | -2.5 | -11.9 | -11.4 | 11.3 | -2.6
COc1ccc(CCNC(=O)CSc2nc(=O)n3cc(C)ccc3n2)cc1OC | 1.9 | 6.1 | -8.6 | . | . | -4.5
COc1ccc(N=C2C(=O)N3CCCc4cccc2c43)cc1 | 98.6* | 1.5 | -14.0 | -2.5 | -11.9 | -24.5
COc1ccc(/C=C(/C#N)C(=O)Nc2ccc(O)cc2)cc1C(=O)O | 99.0* | -8.6 | 5.7 | -15.3 | -1.2 | 2.7
COC(=O)N/N=C/c1cc(N=Nc2ccccc2)ccc1O | 3.2 | -11.7 | -4.5 | 6.7 | 2.6 | -4.8
Cc1cc(N(C)Cc2ccccc2)nc2cc(O)ccc12 | 97.9* | -10.7 | -1.7 | -19.9 | 10.5 | -3.4
Cc1cc(N(C)Cc2ccccc2)nc(-c2ccccc2)n1 | . | 7.8 | -5.6 | -8.3 | -9.8 | 5.3
Cc1ccc2nc(NC(=O)CSc3nc4c(c(=O)n3C)SC(C)C4)sc2c1 (stereo not given) | 98.6* | -11.6 | 29.2 | -6.9 | 5.2 | 13.7
Cc1ccc(/C=C2\C(=N)N3N=C(CC(=O)N4CCOCC4)SC3=NC2=O)o1 | 91.5* | 8.0 | 4.5 | 3.9 | 4.0 | 18.7
Cc1cc(N(CCO)CCO)ccc1C(c1ccc(N(CCO)CCO)cc1C)c1ccccc1Cl | 44.4 | -3.9 | 6.6 | -38.2 | 2.8 | 17.1
CCN1CCN(c2ccc(S(=O)(=O)N3CCCCC3)cc2NC(=O)CC(NC(C)=O)c2ccccc2)CC1 (stereo not given) | 2.0 | -6.8 | -4.6 | . | . | 2.4
Cc1cc(C(=O)N/N=C/c2ccc(-c3cccc(Cl)c3Cl)o2)n[nH]1 | -2.2 | 13.1 | -2.3 | -2.3 | -4.0 | 12.0
Fc1ccccc1-c1nnc2ccc3ccccc3n12 | -1.9 | 2.6 | 7.0 | -4.8 | -2.8 | 6.2
O=C(CSc1nc2nccnc2c(=O)n1Cc1cccs1)Nc1ccccc1 | 98.2* | -4.1 | 9.3 | -4.3 | -3.7 | 0.1
Cc1cc(NC(=O)CSc2sc3c(O)cc(=O)[nH]c3c2C#N)ccc1Br | 99.1* | -4.1 | -38.1 | 26.2 | 25.2 | -7.8
CCN(CC)CCN(Cc1cc2cc3c(cc2[nH]c1=O)OCO3)C(=S)NCC1CCCO1 (stereo not given) | -7.7 | 1.5 | -4.7 | 4.2 | 28.2* | -8.5
Cc1c(NC(=O)c2cc(-n3cnnc3)ccc2Cl)cccc1-c1nc2ccccc2s1 | 87.5* | -0.1 | 6.8 | -2.2 | 4.0 | -6.1
O=C(O)c1ccc(S(=O)(=O)N(Cc2cccs2)CC2CCCO2)cc1 (stereo not given) | -6.6 | -11.3 | -6.2 | 13.2 | -0.5 | -2.0
SMILES | ALR inh | EBNA-1 inhibitor | core dimer inh | NS3 helicase inh | PfM18AAP inh | ZTA DNA inh
COc1ccc(NC(=O)CSc2nc3ccsc3c(=O)n2Cc2ccccn2)c(OC)c1 | 95.8* | 0.2 | 2.4 | -4.6 | -6.0 | 7.6
COc1ccccc1N1CCN(C(=O)CCCN2C(=O)c3cccc4cccc(c34)C2=O)CC1 | -1.4 | 3.1 | 9.4 | -19.7 | 0.2 | -7.6
O=S(=O)(Nc1cc2nc3ccccc3nc2n1Cc1ccccc1)c1ccc(Cl)cc1 | 2.8 | 7.8 | 4.6 | 16.2 | 28.3* | 30.6
O=C(CSc1ccccc1C(=O)N1CCN(c2ccccc2)CC1)N1CCCC1 | 98.4* | . | . | . | . | -13.9
CCc1ccccc1NC(=O)/C(=C/c1ccco1)c1ccccc1 | 5.2 | -5.3 | 8.5 | -2.1 | 1.2 | -3.7
Cc1ccc(CN2CCSc3ccc(C(=O)NCc4cccnc4)cc32)cc1 | 45.4 | 7.7 | 15.7 | -15.4 | 1.7 | 19.1
N#Cc1ccc(/C=N/NC(=S)Nc2ccc(S(=O)(=O)N3CCOCC3)cc2)cc1 | 1.0 | 9.9 | 9.7 | 0.1 | 3.3 | 8.8
O=C(c1ccc2c(=O)n(CC3CCCO3)c(=S)[nH]c2c1)N1CCN(c2ccccc2)CC1 (stereo not given) | 63.6 | 1.9 | 5.1 | -7.1 | 4.7 | 3.6
COc1cccc(/C=N/NC(=O)CSCC(=O)Nc2ccccc2)c1O | 91.4* | -1.4 | -5.8 | 0.7 | 8.7 | -12.6
CCC1C(=O)N=C(SCC(=O)Nc2ccc(S(N)(=O)=O)cc2)NC1=O (stereo not given) | 99.5* | -9.4 | -7.5 | 8.7 | 1.8 | -5.8
Cc1cccc(NC(=S)NC(=O)c2oc3ccccc3c2C)n1 | . | -6.8 | -11.7 | 0.0 | -5.9 | -4.1
CC(C)c1ccc(NC2CCCN(C(=O)CCN3CCCCC3=O)C2)cc1 (stereo not given) | 97.5* | -6.8 | -4.4 | 5.7 | 0.7 | -6.7
c1ccc(C2Oc3ccccc3C3CC(c4cccs4)=NN32)cc1 (stereo not given) | 97.7* | -9.7 | 3.9 | -6.0 | 11.5 | -13.8
Cc1ccc(NC(=O)COC(=O)c2cccc(C)c2[N+](=O)[O-])cc1S(=O)(=O)N1CCCCC1 | -10.8 | . | . | . | . | .
COc1ccc(NC(C)=O)cc1CNC(=O)CN1CCOCC1 | . | 0.0 | 3.6 | -5.1 | -0.2 | -0.7
CCOC(=O)NN1C(=O)c2ccccc2NC1c1ccccn1 (stereo not given) | -1.2 | 7.6 | 2.0 | 1.5 | 29.7* | 16.9
O=S(=O)(c1ccc(N2CCC(c3ccc(Cl)cc3)=N2)cc1)N(CCO)CCO | 97.6* | 1.0 | -17.5 | -16.2 | -4.9 | -5.0
Nc1nc(SCc2ccc(Cl)cc2Cl)ns1 | 98.6* | 2.3 | 0.1 | -8.2 | 7.3 | 3.1
CNc1ccc(C2(O)C(=O)c3ccccc3C2=O)cc1 | 83.2* | -7.0 | -14.2 | 1.1 | 12.5 | 1.8
Cc1cc(C)nc(Nc2ccc(C(=O)O)cc2)n1 | -7.2 | -0.8 | -2.0 | -2.6 | -4.8 | -3.8
CCOc1cc(/C=N/Nc2ncc(C)c(=O)[nH]2)ccc1O | 99.7* | -20.8 | -4.8 | 12.4 | 22.8 | -1.3
Cc1ccc(-c2c3c([nH]c(=S)c2C#N)CCCC3)o1 | -4.9 | 3.8 | 18.6 | 31.1 | 30.9* | 10.9
Nc1nc(CN2CCN(C(=O)c3ccco3)CC2)nc(Nc2cccc(Cl)c2)n1 | 94.9* | 4.3 | 2.9 | 9.2 | -15.5 | 11.8
Cc1ccc(NC(=O)c2ccc(NS(=O)(=O)c3ccc4[nH]c(=O)[nH]c4c3)cc2)nc1 | 39.8 | -7.8 | -0.8 | . | . | -10.1
CCNC(=O)C1CCCc2c1[nH]c1ccc(Cl)cc21 (stereo not given) | 52.3 | 2.4 | 0.5 | 10.1 | 1.5 | 11.9

Screening results: PubChem, several laboratories
